Measurements: ChEMBL document CHEMBL3817763, “Exploration of GGTase-I substrate requirements. Part 2: Synthesis and biochemical analysis of novel saturated geranylgeranyl diphosphate analogs” (Bioorg Med Chem Lett, 2016)
Active and inactive are the calls of the source. The calls are words filed in the database; no cut-off is given here.

What was measured:
[1] = biological target: T1, Protein farnesyltransferase (Homo sapiens) (UniProt P49354+P49356); experiment: Activity at recombinant FTase (unknown origin) using dansyl-GCVLS as co-substrate assessed as protein prenylation at 5 uM incubated for 1.5 hrs by spectrofluorometric method; type: protein-complex assay
Procedure, shortened: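 Preliminary single-point screen: analog diphosphate 5 µM with 5 µM dansyl-GCVLS and 50 nM FTase; continuous fluorescence read at 1.5 h. Result is given as relative fluorescence increase, normalized to FPP (5 µM, 1.5 h) set to 1.0. Mean ± SD, n = 3.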

[2] = biological target: T2, Geranylgeranyl transferase type I (Homo sapiens) (UniProt P49354+P53609); experiment: Activity at recombinant GGTase1 (unknown origin) using dansyl-GCVLL as co-substrate assessed as protein prenylation at 5 uM incubated for 1.5 hrs by spectrofluorometric method
Procedure, shortened: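 Preliminary single-point screen: analog diphosphate 5 µM with 5 µM dansyl-GCVLL and 50 nM GGTase-I; continuous fluorescence read at 1.5 h. Result is given as relative fluorescence increase, normalized to GGPP (1.5 h) set to 1.0. Mean ± SD, n = 3.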

[3] = biological target: T1, Protein farnesyltransferase (Homo sapiens); experiment: Ratio of Kcat to Km for recombinant FTase (unknown origin) using dansyl-GCVLS as co-substrate assessed as protein prenylation by spectrofluorometric method relative to FPP; type: protein-complex assay
[4] = system: CC(C)=CCC/C(C)=C/CC/C(C)=C/COP(=O)(O)OP(=O)(O)O; experiment: (§1) Ratio of Kcat to Km for recombinant FTase (unknown origin) using dansyl-GCVLS as co-substrate assessed as protein prenylation by spectrofluorometric method; type: protein-complex assay; details: Homo sapiens
[5] = system: CCCCCCCCC/C(C)=C/CC/C(C)=C/COP(=O)(O)OP(=O)(O)O; experiment: as §1; type: protein-complex assay; details: Homo sapiens
[6] = system: CCCCCCCCCCC/C(C)=C/COP(=O)(O)OP(=O)(O)O; experiment: as §1; type: protein-complex assay; details: Homo sapiens
[7] = system: C/C(=C\COP(=O)(O)OP(=O)(O)O)CC/C=C(\C)CCCC(C)CCCC(C)C; experiment: as §1; type: protein-complex assay; details: Homo sapiens
[8] = system: CCCCCCCCCCCC/C(C)=C/COP(=O)(O)OP(=O)(O)O; experiment: as §1; type: protein-complex assay; details: Homo sapiens
[9] = system: CCCCCCCCCCCCC/C(C)=C/COP(=O)(O)OP(=O)(O)O; experiment: as §1; type: protein-complex assay; details: Homo sapiens
[10] = system: CC(C)=CCCCCCCCCCC/C(C)=C/COP(=O)(O)OP(=O)(O)O; experiment: as §1; type: protein-complex assay; details: Homo sapiens
[11] = system: CCCCCCC/C(C)=C/CC/C(C)=C/COP(=O)(O)OP(=O)(O)O; experiment: as §1; type: protein-complex assay; details: Homo sapiens
[12] = system: CC(C)=CCCCCCCCCC/C(C)=C/COP(=O)(O)OP(=O)(O)O; experiment: as §1; type: protein-complex assay; details: Homo sapiens
[13] = system: CCCCCC/C(C)=C/CC/C(C)=C/COP(=O)(O)OP(=O)(O)O; experiment: as §1; type: protein-complex assay; details: Homo sapiens
[14] = system: CCCCCCCC/C(C)=C/CC/C(C)=C/COP(=O)(O)OP(=O)(O)O; experiment: as §1; type: protein-complex assay; details: Homo sapiens
[15] = system: CCCCCCCCC/C(C)=C/CC/C(C)=C/COP(=O)(O)OP(=O)(O)O; experiment: (§2) Ratio of Kcat to Km for recombinant GGTase1 (unknown origin) using dansyl-GCVLL as co-substrate assessed as protein prenylation by spectrofluorometric method; details: Homo sapiens
[16] = system: CCCCCCCCCCC/C(C)=C/COP(=O)(O)OP(=O)(O)O; experiment: as §2; details: Homo sapiens
[17] = system: C/C(=C\COP(=O)(O)OP(=O)(O)O)CC/C=C(\C)CCCC(C)CCCC(C)C; experiment: as §2; details: Homo sapiens
[18] = system: CCCCCCCCCCCC/C(C)=C/COP(=O)(O)OP(=O)(O)O; experiment: as §2; details: Homo sapiens
[19] = system: CC(C)=CCC/C(C)=C/CC/C(C)=C/CC/C(C)=C/COP(=O)(O)OP(=O)(O)O; experiment: as §2; details: Homo sapiens
[20] = system: CCCCCCCCCCCCC/C(C)=C/COP(=O)(O)OP(=O)(O)O; experiment: as §2; details: Homo sapiens
[21] = system: C/C(=C\CC/C(C)=C/COP(=O)(O)OP(=O)(O)O)CC/C=C(\C)CCCC(C)C; experiment: as §2; details: Homo sapiens
[22] = system: CC(C)=CCCCCCCCCCC/C(C)=C/COP(=O)(O)OP(=O)(O)O; experiment: as §2; details: Homo sapiens
[23] = system: CCCCCCC/C(C)=C/CC/C(C)=C/COP(=O)(O)OP(=O)(O)O; experiment: as §2; details: Homo sapiens
[24] = system: CC(C)=CCCCCCCCCC/C(C)=C/COP(=O)(O)OP(=O)(O)O; experiment: as §2; details: Homo sapiens
[25] = system: CCCCCCCC/C(C)=C/CC/C(C)=C/COP(=O)(O)OP(=O)(O)O; experiment: as §2; details: Homo sapiens
[26] = biological target: T2, Geranylgeranyl transferase type I (Homo sapiens); experiment: Ratio of Kcat to Km for recombinant GGTase1 (unknown origin) using dansyl-GCVLL as co-substrate assessed as protein prenylation by spectrofluorometric method relative to GGPP
[27] = species: Homo sapiens; experiment: Ratio of Kcat/Km for recombinant FTase (unknown origin) to Kcat/Km for recombinant GGTase1 (unknown origin)

CCCCCC/C(C)=C/CC/C(C)=C/COP(=O)(O)OP(=O)(O)O
Activity [1]: Active | Activity [2]: Active | Ratio [3]: 0.35

Protein farnesyltransferase (Homo sapiens) (from UniProt P49354+P49356)
kcat/Km [4]: 4.6 ×10⁴ /M/s | kcat/Km [5]: 3.3 ×10⁴ /M/s | kcat/Km [6]: 8.3 ×10³ /M/s | kcat/Km [7]: 3.5 ×10³ /M/s | kcat/Km [8]: 1.1 ×10⁴ /M/s | kcat/Km [9]: 4.1 ×10³ /M/s | kcat/Km [10]: 7.1 ×10³ /M/s | kcat/Km [11]: 7.1 ×10³ /M/s | kcat/Km [12]: 6.8 ×10³ /M/s | kcat/Km [13]: 1.6 ×10⁴ /M/s | kcat/Km [14]: 9.7 ×10³ /M/s

Geranylgeranyl transferase type I (Homo sapiens) (from UniProt P49354+P53609)
kcat/Km [15]: 3.6 ×10⁴ /M/s | kcat/Km [16]: 3.2 ×10³ /M/s | kcat/Km [17]: 1.2 ×10³ /M/s | kcat/Km [18]: 8.9 ×10² /M/s | kcat/Km [19]: 3.78 ×10⁴ /M/s | kcat/Km [20]: 6.2 ×10³ /M/s | kcat/Km [21]: 6.3 ×10³ /M/s | kcat/Km [22]: 1.9 ×10⁴ /M/s | kcat/Km [23]: 3.2 ×10⁴ /M/s | kcat/Km [24]: 9 ×10² /M/s | kcat/Km [25]: 2.2 ×10⁴ /M/s

CCCCCCCCC/C(C)=C/CC/C(C)=C/COP(=O)(O)OP(=O)(O)O
Activity [1]: Active | Activity [2]: Active | Ratio [26]: 0.95 | Ratio [3]: 0.72

C/C(=C\CC/C(C)=C/COP(=O)(O)OP(=O)(O)O)CC/C=C(\C)CCCC(C)C
Activity [1]: Active | Activity [2]: Active | Ratio [26]: 0.17

CC(C)=CCCCCCCCCC/C(C)=C/COP(=O)(O)OP(=O)(O)O
Activity [1]: Active | Activity [2]: Active | Ratio [26]: 0.02 | Ratio [3]: 0.15

CC(C)=CCCCCCCCCCC/C(C)=C/COP(=O)(O)OP(=O)(O)O
Activity [1]: Active | Activity [2]: Active | Ratio [26]: 0.5 | Ratio [3]: 0.15

CCCCCCCCCCCCC/C(C)=C/COP(=O)(O)OP(=O)(O)O
Activity [1]: Active | Activity [2]: Active | Ratio [26]: 0.16 | Ratio [3]: 0.09

CCCCCCCC/C(C)=C/CC/C(C)=C/COP(=O)(O)OP(=O)(O)O
Activity [1]: Active | Ratio [27]: 0.44 | Activity [2]: Active | Ratio [26]: 0.58 | Ratio [3]: 0.21

CCCCCCCCCCC/C(C)=C/COP(=O)(O)OP(=O)(O)O
Activity [1]: Active | Ratio [27]: 2 | Activity [2]: Active | Ratio [26]: 0.08 | Ratio [3]: 0.18

CCCCCCCCCCCC/C(C)=C/COP(=O)(O)OP(=O)(O)O
Activity [1]: Active | Ratio [27]: 12 | Activity [2]: Active | Ratio [26]: 0.02 | Ratio [3]: 0.24

C/C(=C\COP(=O)(O)OP(=O)(O)O)CC/C=C(\C)CCCC(C)CCCC(C)C (stereo not drawn)
Activity [1]: Active | Activity [2]: Active | Ratio [26]: 0.03 | Ratio [3]: 0.05

CCCCCCC/C(C)=C/CC/C(C)=C/COP(=O)(O)OP(=O)(O)O
Activity [1]: Active | Ratio [27]: 0.22 | Activity [2]: Active | Ratio [26]: 0.85 | Ratio [3]: 0.15
